The source of these data is ChEMBL document CHEMBL4004871, “Impact of androstane A- and D-ring inversion on 17β-hydroxysteroid dehydrogenase type 3 inhibitory activity, androgenic effect and metabolic stability” (Bioorg Med Chem, 2017).

The source made the active and inactive calls. The calls are words filed in the database; no cut-off is given here.

Data set [1] deals with T1, 17-beta-hydroxysteroid dehydrogenase type 3 (Homo sapiens) (UniProt P37058).
T1 sequence (whole entry): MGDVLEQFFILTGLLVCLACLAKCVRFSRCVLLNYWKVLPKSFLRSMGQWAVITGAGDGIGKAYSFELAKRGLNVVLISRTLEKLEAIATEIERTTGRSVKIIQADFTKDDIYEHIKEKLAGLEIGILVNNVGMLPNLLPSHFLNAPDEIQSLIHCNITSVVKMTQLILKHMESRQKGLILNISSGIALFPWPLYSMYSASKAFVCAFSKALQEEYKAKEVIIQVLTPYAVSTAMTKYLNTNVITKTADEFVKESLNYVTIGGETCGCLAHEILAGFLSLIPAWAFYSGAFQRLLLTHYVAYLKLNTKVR
In words: Inhibition of 17-beta-HSD3 (unknown origin) expressed in human LNCaP cells using [14C]-4-androstene-3,17-dione as substrate assessed as reduction of [14C]-testosterone level at 0.1 to 1 uM after 1 hr by TLC method. Type of data set: cell-based. In a few lines: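 LNCaP cells stably transfected with 17β-HSD3, grown in RPMI-1640 with 10% FBS and hygromycin; hygromycin omitted for assay. 10,000 cells/well plated, incubated 2 days, then 15 nM [14C]-4-androstene-3,17-dione added with inhibitor in DMSO (final 0.05%).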

In data set [2] the target is T2, Androgen receptor (Homo sapiens, UniProt P10275).
T2 sequence (P10275 whole entry): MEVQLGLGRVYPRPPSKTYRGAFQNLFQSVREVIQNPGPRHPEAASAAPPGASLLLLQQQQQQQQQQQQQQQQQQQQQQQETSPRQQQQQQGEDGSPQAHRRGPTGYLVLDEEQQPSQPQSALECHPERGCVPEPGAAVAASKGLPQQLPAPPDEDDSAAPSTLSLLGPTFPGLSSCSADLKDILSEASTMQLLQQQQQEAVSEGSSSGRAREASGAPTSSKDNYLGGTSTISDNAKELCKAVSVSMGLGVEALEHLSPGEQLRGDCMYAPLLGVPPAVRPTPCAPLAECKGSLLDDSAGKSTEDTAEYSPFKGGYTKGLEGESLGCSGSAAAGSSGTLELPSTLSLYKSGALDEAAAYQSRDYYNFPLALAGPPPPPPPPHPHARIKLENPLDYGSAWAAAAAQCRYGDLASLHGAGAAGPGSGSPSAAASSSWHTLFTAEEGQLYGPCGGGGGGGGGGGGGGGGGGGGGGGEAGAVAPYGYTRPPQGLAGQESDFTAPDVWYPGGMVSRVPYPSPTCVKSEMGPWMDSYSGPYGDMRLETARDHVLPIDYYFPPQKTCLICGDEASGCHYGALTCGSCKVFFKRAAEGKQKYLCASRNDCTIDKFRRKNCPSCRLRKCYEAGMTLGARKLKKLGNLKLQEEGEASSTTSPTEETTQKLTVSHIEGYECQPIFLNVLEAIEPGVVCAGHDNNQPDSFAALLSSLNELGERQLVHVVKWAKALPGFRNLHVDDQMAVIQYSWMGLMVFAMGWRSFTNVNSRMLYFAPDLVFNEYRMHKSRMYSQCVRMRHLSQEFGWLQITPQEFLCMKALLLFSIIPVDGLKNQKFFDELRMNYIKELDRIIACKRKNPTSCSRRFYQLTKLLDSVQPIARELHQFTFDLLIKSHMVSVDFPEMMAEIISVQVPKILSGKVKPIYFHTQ
The data set is described as follows: Androgenic activity at AR in human LAPC4 cells assessed as cell growth at 1 uM after 3 days by MTS method relative to control. To be noted: 72 h. Type of data set: cell-based. In a few lines:
(§1)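 LAPC-4 (AR+) cells, cultured in RPMI-1640 with FBS, L-glutamine and insulin, were switched to medium with 5% dextran-coated charcoal treated FBS. 10,000 cells/well, triplicate, were pre-incubated 24 h at 37 °C, then given compound diluted from DMSO stock for 3 days; vehicle DMSO controls. Growth read by MTS, expressed as % proliferation minus basal 100%.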

Data set [3] concerns the target T2, Androgen receptor. In words: Androgenic activity at AR in human LAPC4 cells assessed as cell growth at 0.1 uM after 3 days by MTS method relative to control. Type of data set: cell-based. To be noted: 72 h. In a few lines:
as §1

Data set [4] concerns the target T3, 17-beta-hydroxysteroid dehydrogenase type 3 (Homo sapiens, UniProt P37058).
T3 sequence (P37058 whole entry): T1 sequence (whole entry)
The data set is described as follows: Inhibition of 17-beta-HSD3 (unknown origin) expressed in human LNCaP cells using [14C]-4-androstene-3,17-dione as substrate assessed as reduction of [14C]-testosterone level after 1 hr by TLC method.

Data set [5] concerns the target T2, Androgen receptor. In words: Androgenic activity at AR in human LAPC4 cells assessed as cell growth at 0.5 uM after 3 days by MTS method relative to control. Type of data set: cell-based. To be noted: 72 h. In a few lines: as §1
(In general: Tetrazolium dyes change colour on reduction, which living cells bring about.)

Data set [6] is described as follows: Metabolic stability in human liver microsomes assessed as parent compound remaining at 10 uM after 1 hr by HPLC-MS analysis. The note with it: read-out: Stability. Type of data set: ADME, microsome. In a few lines:
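Human liver microsomes (40 μg) were incubated with 10 μM substrate for 1 h at 37 °C, with or without 10 mM NADPH, in 50 mM Tris plus 10 mM MgCl₂. MeOH-quenched, centrifuged supernatants from 2 assays pooled for HPLC-MS with UV at 190 nm. % remaining = AUC with NADPH / AUC without NADPH × 100; mean of 4 independent experiments.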
On the technique in general: Liver microsomes are a subcellular fraction often used to study metabolism.

Regarding `C[C@]12CC[C@@H](O)C[C@@H]1CC[C@@H]1[C@@H]2CC[C@@]2(C)C(=O)CC[C@@H]12`, the inhibition entry in data set [1] is “inactive”.

Turning to `C[C@@H]1CN(S(=O)(=O)c2ccccc2C(F)(F)F)[C@@H](C)CN1C[C@@]1(O)CC[C@@]2(C)[C@@H](CC[C@@H]3[C@@H]2CC[C@]2(C)C(=O)CC[C@@H]32)C1`, the Activity was 33% at Androgen receptor [2], 96% at Androgen receptor [3] and 48% on Androgen receptor [5]. The IC50 in data set [4] amounted to 110 nM.

In the case of `C[C@@H]1CN(S(=O)(=O)c2ccccc2C(F)(F)F)[C@@H](C)CN1C[C@]1(O)CC[C@@]2(C)[C@H](CC[C@@H]3[C@@H]2CC[C@@]2(C)C(=O)CC[C@@H]32)C1`, the Activity turned out to be 28.2% on Androgen receptor [2], 87.2% at Androgen receptor [3] and 72.3% at Androgen receptor [5]. For the same compound, in data set [6], the remaining at 1 h, 10 µM was determined as 16.6%. For the same compound, the IC50 in data set [4] was 150 nM.

With `C[C@@H]1CN(S(=O)(=O)c2ccccc2C(F)(F)F)[C@@H](C)CN1C[C@@]1(O)CC[C@@]2(C)[C@@H](CC[C@@H]3[C@@H]2CC[C@@]2(C)C(=O)CC[C@@H]32)C1`, the results for the Activity at Androgen receptor [2], at Androgen receptor [3] and on Androgen receptor [5] were 51%, 76.3% and 61.6%, respectively. In addition, in data set [6], the remaining at 1 h, 10 µM was 29.4%. Moreover, the IC50 in data set [4] amounted to 1090 nM.

With `C[C@]12CC[C@H](O)C[C@H]1CC[C@@H]1[C@@H]2CC[C@@]2(C)C(=O)CC[C@@H]12`, in data set [1], the inhibition entry was “inactive”.

Regarding `C[C@@H]1CN(S(=O)(=O)c2ccccc2C(F)(F)F)[C@@H](C)CN1C` (relative stereo), the inhibition result in data set [1] is “inactive”.

The IC50 is the concentration that gives 50% inhibition.
